Assay results as given in ChEMBL document CHEMBL1138826, “New 1,4-dihydropyridines endowed with NO-donor and calcium channel agonist properties” (J Med Chem, 2004).

Key:
[1] = target: T1, Voltage-gated L-type calcium channel (Rattus norvegicus, UniProt P22002+Q02485+P27732); assay: Effect on L-type [Ca2+] channels of rat RIN-m5F insulinoma cells in 10 mM Ba2+, -60 mV holding potential at 3 uM, -20 mV; format: functional
How it was run: (§1)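 Whole-cell patch clamp on cultured rat insulinoma RINm5F cells at 22 °C. External solution (mM): 125 NaCl, 10 BaCl2, 1 MgCl, 10 HEPES pH 7.3, 300 nM TTX. Internal solution CsCl/TEACl/EGTA-based with ATP and GTP. Held at -60 mV, stepped to -20 mV, returned to -40 mV. Compounds at 3 µM by fast superfusion. Result is % increase of L-type Ba2+ current, after subtracting the current insensitive to 3 µM nifedipine; 5-22 cells.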

[2] = organism: Rattus norvegicus; assay: Positive inotropic activity on rat papillary muscle electrically stimulated by unipolar square wave pulses; format: functional; conditions: Muscle tissue
How it was run: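 Electrically driven rat papillary muscle, 90 min equilibration. Cumulative curves in half-log steps, each step after a plateau, in the presence of 1 µM propranolol and 0.1 µM prazosin added 15 min beforehand. One curve per tissue. EC50 is the mean of 5-7 determinations.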

[3] = organism: Rattus norvegicus; assay: Capacity to increase [Ca2+] entry into the vascular smooth muscle was evaluated on rat aorta strips partially depolarized with 10 mM K; format: functional; conditions: Muscle tissue
How it was run: (§2)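 Thoracic aorta cut helically, endothelium removed, three strips per vessel, 0.7 g tension, isotonic recording. Equilibrated 1 h, then depolarized twice with 50 mM KCl at 60 min intervals. Cumulative contraction curves run in 10 mM KCl, protected from light. EC50 is the mean of 5-7 determinations.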

[4] = organism: Rattus norvegicus; assay: Capacity to increase [Ca2+] entry into the vascular smooth muscle was evaluated on rat aorta strips partially depolarized with 10 mM K+ relative to 50 mM KCl; format: functional, Muscle tissue; how it was run: as §2
[5] = target: T1, Voltage-gated L-type calcium channel; assay: Agonistic potency, mean percentage of increased Ba2+ currents at -20 mV; Range = 200-240%; format: functional; how it was run: as §1
[6] = organism: Rattus norvegicus; assay: Positive inotropic activity on rat papillary muscle electrically stimulated by unipolar square wave pulses in the presence of 1 uM ODQ.; format: functional; conditions: Muscle tissue
How it was run: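 Electrically stimulated rat papillary muscle with 1 µM propranolol and 0.1 µM prazosin, plus 1 µM ODQ added at least 15 min before the first dose. Cumulative half-log concentration-response curve, one per tissue, after 90 min equilibration. EC50 is the mean of 5-7 determinations.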

[7] = organism: Rattus norvegicus; assay: Capacity to increase [Ca2+] entry into the vascular smooth muscle was evaluated on rat aorta strips partially depolarized with 10 mM K+ in the presence of 1 uM ODQ.; format: functional; conditions: Muscle tissue
How it was run: (§3)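 Endothelium-denuded rat thoracic aorta strips under 0.7 g tension, precontracted twice with 50 mM KCl. Cumulative contraction curves in 10 mM KCl, in light-protected conditions, with 1 µM ODQ added at least 15 min before the first agonist concentration. EC50 is the mean of 5-7 determinations.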

[8] = organism: Rattus norvegicus; assay: Capacity to increase [Ca2+] entry into the vascular smooth muscle was evaluated on rat aorta strips partially depolarized with 10 mM K+; No effect; format: functional, Muscle tissue; how it was run: as §2
[9] = organism: Rattus norvegicus; assay: Capacity to increase [Ca2+] entry into the vascular smooth muscle was evaluated on rat aorta strips partially depolarized with 10 mM K+ relative to 50 mM KCl in the presence of 1 uM ODQ.; format: functional, Muscle tissue; how it was run: as §3

| Compound | Increase [1] [%] | EC50 [2] [nM] | EC50 [3] [nM] | Agonistic potency [5] [%] | EC50 [6] [nM] | EC50 [7] [nM] | EC50 [8] | Max [4] [%] | Max [9] [%] |
| --- | --- | --- | --- | --- | --- | --- | --- | --- | --- |
| COC(=O)C1=C(C)NC(C)=C([N+](=O)[O-])C1c1ccccc1C(F)(F)F (stereo unspecified) | 320 | 170 | 18 |  |  |  |  | 84 |  |
| CO/C(O)=C1/C(C)=NC(C)=C([N+](=O)[O-])C1c1ccccc1OCc1no[n+]([O-])c1C (stereo unspecified) |  | 1200 | 100 | < 240 | 1300 | 110 |  | 80 | 83 |

Now from value to compound, other results behind:

| Increase [1] [%] | EC50 [2] [nM] | EC50 [3] [nM] | Agonistic potency [5] [%] | EC50 [6] [nM] | EC50 [7] [nM] | EC50 [8] | Compound | Max [4] [%] | Max [9] [%] |
| --- | --- | --- | --- | --- | --- | --- | --- | --- | --- |
|  | 1500 | 120 | < 240 |  |  |  | CO/C(O)=C1/C(C)=NC(C)=C([N+](=O)[O-])C1c1ccccc1OCc1nonc1C#N (stereo unspecified) | 62 |  |
|  | 5200 |  | < 240 | 5000 | 210 | Not Active | CO/C(O)=C1/C(C)=NC(C)=C([N+](=O)[O-])C1c1ccccc1OCc1no[n+]([O-])c1C#N (stereo unspecified) | 0 | 29 |
|  | 820 | 57 | < 240 |  |  |  | CO/C(O)=C1/C(C)=NC(C)=C([N+](=O)[O-])C1c1ccccc1OCc1nonc1C (stereo unspecified) | 85 |  |
